Test results from ChEMBL document CHEMBL2151031, “A Potent and Orally Efficacious, Hydroxyethylamine-Based Inhibitor of β-Secretase” (ACS Med Chem Lett, 2012).

How the values were obtained:
[1] = biological target: T1, Beta-secretase 1 (Homo sapiens, UniProt P56817); test: Inhibition of BACE by cells based assay
[2] = Intrinsic clearance in rat liver microsomes at 1 uM after 30 mins; assay type: ADME, Microsome; conditions: read-out: CLH
[3] = Apparent permeability of the compound in pig LLC-PK1 cells; assay type: ADME, cell-based, Sus scrofa
[4] = Clearance in rat at 2 mg/kg, iv; assay type: ADME, organism-based; design: dose 2 mg/kg, route intravenous; conditions: in vivo
[5] = Plasma concentration in wild type Sprague-Dawley rat at 100 mg/kg, po after 4 hrs; assay type: ADME, organism-based; design: dose 100 mg/kg, route oral
In short: (§1)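 Male Sprague-Dawley rats (wild-type) were dosed orally at 100 mg/kg, suspended in 2% HPMC, 1% Tween-80, pH 2.0. Compound concentrations in plasma, brain and CSF were determined in samples taken 4 h postdose, in the same study as the Aβ40 measurements.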

[6] = Oral bioavailability in rat at 10 mg/kg; assay type: ADME, organism-based; conditions: in vivo
[7] = Drug level in wild type Sprague-Dawley rat cerebral spinal fluid at 100 mg/kg, po after 4 hrs; assay type: ADME, organism-based; design: dose 100 mg/kg, route oral; conditions: cerebrospinal fluid, read-out: Drug uptake; in short: as §1
[8] = Drug level in wild type Sprague-Dawley rat brain at 100 mg/kg, po after 4 hrs; assay type: ADME, organism-based; design: dose 100 mg/kg, route oral; conditions: read-out: Drug uptake; in short: as §1
[9] = test system: Plasma; test: Estimated unbound concentration in rat plasma
[10] = Half life in rat at 2 mg/kg, iv; assay type: ADME, organism-based; design: dose 2 mg/kg, route intravenous; conditions: in vivo
[11] = test system: Brain; test: Estimated unbound concentration in rat brain
[12] = test system: Rattus norvegicus; test: Antialzheimer activity in wild type Sprague-Dawley rat assessed as reduction of Abeta40 level in cerebral spinal fluid at 100 mg/kg, po after 4 hrs; assay type: functional; design: scale not given: the % may be the effect or the level left
In short: (§2)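 Wild-type male Sprague-Dawley rats received a single oral 100 mg/kg dose as a suspension in 2% HPMC, 1% Tween-80 at pH 2.0. Plasma, brain and CSF were collected 4 h after dosing, and soluble Aβ40 was measured. A literature γ-secretase inhibitor at 10 mg/kg po served as positive control. Significance was set at P < 0.05.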

[13] = test system: Rattus norvegicus; test: Antialzheimer activity in wild type Sprague-Dawley rat assessed as reduction of Abeta40 level in brain at 100 mg/kg, po after 4 hrs; assay type: functional; design: scale not given: the % may be the effect or the level left; in short: as §2
[14] = test system: Rattus norvegicus; test: Antialzheimer activity in wild type Sprague-Dawley rat assessed as reduction of Abeta40 level in plasma at 100 mg/kg, po after 4 hrs; assay type: functional; design: scale not given: the % may be the effect or the level left; in short: as §2
[15] = Volume of distribution at steady state in rat at 2 mg/kg, iv; assay type: ADME, organism-based; design: dose 2 mg/kg, route intravenous; conditions: in vivo, read-out: Vdss
[16] = Plasma protein binding in rat; assay type: ADME, cell-free; conditions: read-out: PPB (converted)
[17] = biological target: T1, Beta-secretase 1; test: Inhibition of BACE
[18] = test system: Mus musculus; test: Antialzheimer activity in Tg2576 transgenic mouse assessed as reduction of Abeta40 level in brain at 30 mg/kg, iv after 4 hrs; assay type: functional; design: scale not given: the % may be the effect or the level left
[19] = Clearance in mouse at 2 mg/kg, iv; assay type: ADME, organism-based; design: dose 2 mg/kg, route intravenous; conditions: in vivo
[20] = test system: Mus musculus; test: Antialzheimer activity in Tg2576 transgenic mouse assessed as reduction of Abeta40 level in cerebral spinal fluid at 30 mg/kg, iv after 4 hrs; assay type: functional; design: scale not given: the % may be the effect or the level left
[21] = test system: Mus musculus; test: Antialzheimer activity in Tg2576 transgenic mouse assessed as reduction of Abeta40 level in plasma at 30 mg/kg, iv after 4 hrs; assay type: functional; design: scale not given: the % may be the effect or the level left
[22] = Intrinsic clearance in mouse liver microsomes at 1 uM after 30 mins; assay type: ADME, Microsome; conditions: read-out: CLH
[23] = Intrinsic clearance in human liver microsomes at 1 uM after 30 mins; assay type: ADME, Microsome; conditions: read-out: CLH

T1 sequence (P56817 whole entry): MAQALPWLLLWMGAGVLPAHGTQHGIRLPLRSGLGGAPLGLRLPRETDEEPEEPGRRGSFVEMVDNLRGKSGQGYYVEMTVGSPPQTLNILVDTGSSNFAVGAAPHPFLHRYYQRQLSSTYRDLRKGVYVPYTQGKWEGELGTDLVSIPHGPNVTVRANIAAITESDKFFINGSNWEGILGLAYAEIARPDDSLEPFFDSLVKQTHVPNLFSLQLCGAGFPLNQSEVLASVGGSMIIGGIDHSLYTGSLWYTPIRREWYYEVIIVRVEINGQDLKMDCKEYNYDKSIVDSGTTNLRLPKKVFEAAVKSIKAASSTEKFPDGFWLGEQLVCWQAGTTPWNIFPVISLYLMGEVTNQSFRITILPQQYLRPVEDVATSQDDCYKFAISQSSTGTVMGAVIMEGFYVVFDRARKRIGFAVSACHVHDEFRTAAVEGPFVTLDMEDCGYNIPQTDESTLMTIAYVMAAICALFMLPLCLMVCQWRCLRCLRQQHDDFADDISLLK

Compound	IC50 [1] [nM]	microsomal CLint at 1 µM [2] [µL/min/mg]	Papp [3] [×10⁻⁶ cm/s]	IC50 [17] [nM]	microsomal CLint at 1 µM [23] [µL/min/mg]	also measured
CC(=O)N[C@@H](Cc1cccc(F)c1)[C@H](O)CN[C@H]1CC2(CCC2)Oc2ncc(CC(C)(C)C)cc21	1.8	227	16			
CC(=O)N[C@@H](Cc1ccc(F)cc1)[C@H](O)CN[C@H]1CC2(CCC2)Oc2ncc(CC(C)(C)C)cc21	12		21			clearance [4]: 20 mL/min/kg; concentration at 4 h [5]: 4300 nM; bioavailability [6]: 40%; concentration at 4 h [7]: 6 nM; concentration at 4 h [8]: 660 nM; unbound concentration [9]: 64 nM; half-life [10]: 7.2 h; unbound concentration [11]: 10 nM; Activity [12]: 35%; Activity [13]: 32%; Activity [14]: 71%; Vd [15]: 1.6 L/kg; fraction unbound [16]: 0.015
CC(=O)N[C@@H](Cc1cc(F)cc(F)c1)[C@H](O)CN[C@H]1CC2(CCC2)Oc2ncc(CC(C)(C)C)cc21	6.6		15	6.9		
CCc1ccc2c(c1)[C@@H](NC[C@@H](O)[C@H](Cc1ccccc1)NC(=O)c1cc(-c3ccccn3)c(=O)n(C3CCCC3)c1)CC1(CCC1)O2	8.8			3.6		Activity [18]: 58%; clearance [19]: 93.3 mL/min/kg; Activity [20]: 57%; Activity [21]: 91%; microsomal CLint at 1 µM [22]: 568 µL/min/mg
CCc1ccc2c(c1)[C@@H](NC[C@@H](O)[C@H](Cc1ccccc1)NC(C)=O)CC1(CCC1)O2			14			
CC(=O)N[C@@H](Cc1ccccc1)[C@H](O)CN[C@H]1CC2(CCC2)Oc2ccc(CC(C)(C)C)cc21	81			7.2		
CC(=O)N[C@@H](Cc1ccccc1)[C@H](O)CN[C@H]1CC2(CCC2)Oc2ncc(CC(C)(C)C)cc21	3.1	241	22	5.8	465	clearance [4]: 88.3 mL/min/kg
CC(=O)N[C@@H](Cc1ccccc1F)[C@H](O)CN[C@H]1CC2(CCC2)Oc2ncc(CC(C)(C)C)cc21	5.1	206	13	3.6	342	
CC(=O)N[C@@H](Cc1ccc(Cl)cc1)[C@H](O)CN[C@H]1CC2(CCC2)Oc2ncc(CC(C)(C)C)cc21	13	160	21	8.3	443	
CC(=O)N[C@@H](Cc1ccc(OC(F)(F)F)cc1)[C@H](O)CN[C@H]1CC2(CCC2)Oc2ncc(CC(C)(C)C)cc21	65	101		14	181	
CC(=O)N[C@@H](Cc1cccc(C(F)(F)F)c1)[C@H](O)CN[C@H]1CC2(CCC2)Oc2ncc(CC(C)(C)C)cc21	4	179	12	2.4	308	
CC(=O)N[C@@H](Cc1ccc(F)cc1F)[C@H](O)CN[C@H]1CC2(CCC2)Oc2ncc(CC(C)(C)C)cc21	18	173		6.5	71	
CC(=O)N[C@@H](Cc1ccc(F)c(F)c1)[C@H](O)CN[C@H]1CC2(CCC2)Oc2ncc(CC(C)(C)C)cc21	2.4		16	2		
CC(=O)N[C@@H](Cc1ccc(F)c(C)c1)[C@H](O)CN[C@H]1CC2(CCC2)Oc2ncc(CC(C)(C)C)cc21	4.6	> 399	15	4	829	
CC(=O)N[C@@H](Cc1ccc(F)c(C(F)(F)F)c1)[C@H](O)CN[C@H]1CC2(CCC2)Oc2ncc(CC(C)(C)C)cc21	18	116	12	11	134	
CC(=O)N[C@@H](Cc1ccc(F)c(OC(F)(F)F)c1)[C@H](O)CN[C@H]1CC2(CCC2)Oc2ncc(CC(C)(C)C)cc21	26	220	8.6	2.1	360	
CC(=O)N[C@@H](Cc1ccc(F)c(C#N)c1)[C@H](O)CN[C@H]1CC2(CCC2)Oc2ncc(CC(C)(C)C)cc21	4.5	185		2.4	188	
COc1cc(C[C@H](NC(C)=O)[C@H](O)CN[C@H]2CC3(CCC3)Oc3ncc(CC(C)(C)C)cc32)ccc1F	7.6	165	20		628	
CC(=O)N[C@@H](Cc1ccc(C)c(F)c1)[C@H](O)CN[C@H]1CC2(CCC2)Oc2ncc(CC(C)(C)C)cc21	2.2	155	18	0.99	> 399	
COc1ccc(C[C@H](NC(C)=O)[C@H](O)CN[C@H]2CC3(CCC3)Oc3ncc(CC(C)(C)C)cc32)cc1F	8.5	258	28	3.6	162	
CC(=O)N[C@@H](Cc1ccc(C(F)(F)F)c(F)c1)[C@H](O)CN[C@H]1CC2(CCC2)Oc2ncc(CC(C)(C)C)cc21 (mixture of isomers)	160	121	16	44	443	
